# According to ChEMBL document CHEMBL1141348, “Cytotoxic cardenolide glycosides of Roupellina (Strophanthus) boivinii from the Madagascar rainforest” (J Nat Prod, 2007):
# Tested on: A2780
# Experiment: Antiproliferative activity against human A2780 cells
# Type: functional, cell-based
# Method in brief: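 Growth inhibition of the drug-sensitive human ovarian cancer line A2780, measured at Virginia Polytechnic Institute and State University. IC50 is the concentration that inhibited 50% of cell growth. Actinomycin D was the positive control.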
row,Compound,IC50 [nM]
1,C[C@H]1O[C@@H](O[C@H]2CC[C@@]3(C=O)[C@@H](CC[C@@H]4[C@@H]3CC[C@]3(C)[C@@H](C5=CC(=O)OC5)CC[C@]43O)C2)C[C@H](O)[C@H]1O,150
2,CO[C@H]1[C@@H](O)[C@H](O[C@H]2CC[C@@]3(C)[C@@H](CC[C@@H]4[C@@H]3CC[C@]3(C)[C@@H](C5=CC(=O)OC5)CC[C@]43O)C2)O[C@@H](C)[C@@H]1O[C@@H]1O[C@H](CO)[C@@H](O)[C@H](O)[C@H]1O,150
3,C[C@H]1[C@@H](O[C@H]2CC[C@@]3(C)[C@@H](CC[C@@H]4[C@@H]3CC[C@]3(C)[C@@H](C5=CC(=O)OC5)CC[C@]43O)C2)O[C@@H](C)[C@@H](O)[C@H]1O,150
4,CO[C@H]1C[C@H](O[C@H]2CC[C@@]3(C=O)[C@@H](CC[C@@H]4[C@@H]3CC[C@]3(C)[C@H](C5=CC(=O)OC5)CC[C@]43O)C2)O[C@H](C)[C@@H]1O,3700
5,CO[C@@H]1[C@@H](O)[C@H](O[C@H]2CC[C@@]3(C=O)[C@@H](CC[C@@H]4[C@@H]3CC[C@]3(C)[C@@H](C5=CC(=O)OC5)CC[C@]43O)C2)O[C@H](C)[C@@H]1O[C@@H]1O[C@H](CO)[C@@H](O)[C@H](O)[C@H]1O [BOIVINIDE A],170
6,CO[C@H]1C[C@H](O[C@H]2CC[C@@]3(C=O)[C@@H](CC[C@@H]4[C@@H]3CC[C@]3(C)[C@@H](C5=CC(=O)OC5)CC[C@]43O)C2)O[C@H](C)[C@@H]1O[C@@H]1O[C@H](CO)[C@@H](O)[C@H](O)[C@H]1O [BOIVINIDE B],660
7,CO[C@H]1C[C@H](O[C@H]2CC[C@@]3(C=O)[C@@H](CC[C@@H]4[C@@H]3CC[C@]3(C)[C@H](C5=CC(=O)OC5)CC[C@]43O)C2)O[C@H](C)[C@@H]1O[C@@H]1O[C@H](CO)[C@@H](O)[C@H](O)[C@H]1O [BOIVINIDE C],2900
8,C[C@H]1O[C@@H](O[C@H]2CC[C@@]3(C=O)[C@@H](CC[C@@H]4[C@@H]3CC[C@]3(C)[C@@H](C5=CC(=O)OC5)CC[C@]43O)C2)C[C@H](O)[C@H]1O[C@@H]1O[C@H](CO)[C@@H](O)[C@H](O)[C@H]1O [BOIVINIDE D],290
9,CO[C@H]1[C@@H](O[C@@H]2O[C@H](CO)[C@@H](O)[C@H](O)[C@H]2O)[C@@H](C)O[C@@H](O[C@H]2CC[C@@]3(C=O)[C@@H](CC[C@@H]4[C@@H]3CC[C@]3(C)[C@@H](C5=CC(=O)OC5)CC[C@]43O)C2)[C@@H]1OC(C)=O [BOIVINIDE F],540
